Columns and labels:
Conditions in all cases: stereoisomer not certain
OR1N1 (Homo sapiens) = target: T1, OR1N1 (Homo sapiens) (UniProt Q8NGS0)
T1 sequence (whole entry): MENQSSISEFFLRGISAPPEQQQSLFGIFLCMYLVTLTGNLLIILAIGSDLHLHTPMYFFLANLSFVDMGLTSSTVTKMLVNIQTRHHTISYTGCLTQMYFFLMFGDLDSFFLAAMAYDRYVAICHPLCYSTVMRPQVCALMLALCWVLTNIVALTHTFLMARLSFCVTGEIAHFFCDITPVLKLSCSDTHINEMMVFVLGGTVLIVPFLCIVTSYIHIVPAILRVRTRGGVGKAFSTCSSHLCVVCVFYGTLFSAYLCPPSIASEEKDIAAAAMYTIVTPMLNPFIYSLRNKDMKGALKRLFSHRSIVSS
Summary of the method: (§1)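 Each receptor–molecule pair is labelled responsive or non-responsive (inactive) according to whether the original authors judged the measured signal statistically different from baseline. The data were taken from the main text and supplementary material of published papers and checked for typos and inconsistencies. Assay methods differed by source, with transient luciferase assays in mammalian cell lines being common.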

OR1N2 W37R = test system: OR1N2 W37R
Summary of the method: as §1

OR1N2 = test system: OR1N2
Summary of the method: as §1

OR1Q1 (Homo sapiens) = OR1Q1 (Homo sapiens) (UniProt Q15612)
Summary of the method: as §1

OR1Q1 = test system: OR1Q1
Summary of the method: as §1

OR1S1 (Homo sapiens) = OR1S1 (Homo sapiens) (UniProt Q8NH92)
Summary of the method: as §1

OR1S2 (Homo sapiens) = OR1S2 (Homo sapiens) (UniProt Q8NGQ3)
Summary of the method: as §1

OR1S2 E17G = test system: OR1S2 E17G
Summary of the method: as §1

OR1S2 V225T G240R = test system: OR1S2 V225T G240R
Summary of the method: as §1

OR2A1 (Homo sapiens) = target: T2, OR2A1 (Homo sapiens) (UniProt Q8NGT9)
T2 sequence (whole entry): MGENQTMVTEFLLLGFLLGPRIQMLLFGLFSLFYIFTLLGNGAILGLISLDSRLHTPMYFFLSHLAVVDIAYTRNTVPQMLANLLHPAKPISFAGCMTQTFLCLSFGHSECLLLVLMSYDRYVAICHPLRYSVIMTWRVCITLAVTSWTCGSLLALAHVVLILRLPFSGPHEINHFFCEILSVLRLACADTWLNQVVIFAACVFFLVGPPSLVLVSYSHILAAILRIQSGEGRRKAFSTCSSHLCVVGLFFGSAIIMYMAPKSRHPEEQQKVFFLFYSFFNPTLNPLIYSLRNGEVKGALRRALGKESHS
Summary of the method: as §1

OR2A1 S168C = test system: OR2A1 S168C
Summary of the method: as §1

OR2A1 T73A R74C S168C = test system: OR2A1 T73A R74C S168C
Summary of the method: as §1

OR2A12 (Homo sapiens) = OR2A12 (Homo sapiens) (UniProt Q8NGT7)
Summary of the method: as §1

OR2A14 (Homo sapiens) = OR2A14 (Homo sapiens) (UniProt Q96R47)
Summary of the method: as §1

OR2A2 (Homo sapiens) = OR2A2 (Homo sapiens) (UniProt Q6IF42)
Summary of the method: as §1

OR2A25 (Homo sapiens) = OR2A25 (Homo sapiens) (UniProt A4D2G3)
Summary of the method: as §1

OR2A2 = test system: OR2A2
Summary of the method: as §1

OR2A4 (Homo sapiens) = OR2A4 (Homo sapiens) (UniProt O95047)
Summary of the method: as §1

OR2A5 (Homo sapiens) = OR2A5 (Homo sapiens) (UniProt Q96R48)
Summary of the method: as §1

OR1P1 (Homo sapiens) = OR1P1 (Homo sapiens) (UniProt Q8NH06)
Summary of the method: as §1

Measured: odorant receptor agonist call

Sequence of OR2A12 (Homo sapiens) (Q8NGT7 whole entry): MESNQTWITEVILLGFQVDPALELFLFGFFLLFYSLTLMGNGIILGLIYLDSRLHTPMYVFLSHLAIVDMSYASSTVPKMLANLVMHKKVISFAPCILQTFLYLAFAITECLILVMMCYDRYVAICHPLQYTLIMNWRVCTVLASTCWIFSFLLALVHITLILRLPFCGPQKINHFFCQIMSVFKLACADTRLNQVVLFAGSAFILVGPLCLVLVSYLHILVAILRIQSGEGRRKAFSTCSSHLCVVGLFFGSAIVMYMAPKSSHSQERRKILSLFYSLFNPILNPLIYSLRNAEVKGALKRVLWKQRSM
Sequence of OR1S1 (Homo sapiens) (Q8NH92 whole entry): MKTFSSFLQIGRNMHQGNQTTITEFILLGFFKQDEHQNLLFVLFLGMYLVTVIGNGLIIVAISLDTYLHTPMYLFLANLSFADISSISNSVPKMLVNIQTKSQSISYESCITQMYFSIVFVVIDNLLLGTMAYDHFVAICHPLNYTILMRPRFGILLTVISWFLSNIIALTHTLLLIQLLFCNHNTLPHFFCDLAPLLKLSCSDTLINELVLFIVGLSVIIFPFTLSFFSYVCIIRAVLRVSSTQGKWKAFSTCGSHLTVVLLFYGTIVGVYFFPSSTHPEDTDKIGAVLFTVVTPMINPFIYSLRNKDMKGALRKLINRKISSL
Sequence of OR1S2 (Homo sapiens) (Q8NGQ3 whole entry): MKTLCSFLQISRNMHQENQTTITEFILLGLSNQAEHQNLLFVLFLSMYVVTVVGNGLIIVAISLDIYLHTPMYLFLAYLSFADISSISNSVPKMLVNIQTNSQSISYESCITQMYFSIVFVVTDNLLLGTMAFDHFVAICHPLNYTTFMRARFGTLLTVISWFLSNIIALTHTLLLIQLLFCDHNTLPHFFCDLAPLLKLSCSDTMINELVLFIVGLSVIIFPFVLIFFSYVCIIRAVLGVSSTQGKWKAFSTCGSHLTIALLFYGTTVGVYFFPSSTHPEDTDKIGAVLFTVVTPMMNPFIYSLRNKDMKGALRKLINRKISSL
Sequence of OR2A4 (Homo sapiens) (O95047 whole entry): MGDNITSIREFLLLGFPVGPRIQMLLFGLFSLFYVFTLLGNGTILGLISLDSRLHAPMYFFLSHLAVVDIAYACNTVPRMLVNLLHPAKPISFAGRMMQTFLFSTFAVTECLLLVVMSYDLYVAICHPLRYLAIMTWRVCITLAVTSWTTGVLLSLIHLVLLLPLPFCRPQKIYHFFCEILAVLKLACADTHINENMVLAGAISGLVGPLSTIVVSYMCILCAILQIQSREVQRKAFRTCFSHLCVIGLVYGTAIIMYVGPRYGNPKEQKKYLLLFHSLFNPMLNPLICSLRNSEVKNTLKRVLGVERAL
Sequence of OR2A2 (Homo sapiens) (Q6IF42 whole entry): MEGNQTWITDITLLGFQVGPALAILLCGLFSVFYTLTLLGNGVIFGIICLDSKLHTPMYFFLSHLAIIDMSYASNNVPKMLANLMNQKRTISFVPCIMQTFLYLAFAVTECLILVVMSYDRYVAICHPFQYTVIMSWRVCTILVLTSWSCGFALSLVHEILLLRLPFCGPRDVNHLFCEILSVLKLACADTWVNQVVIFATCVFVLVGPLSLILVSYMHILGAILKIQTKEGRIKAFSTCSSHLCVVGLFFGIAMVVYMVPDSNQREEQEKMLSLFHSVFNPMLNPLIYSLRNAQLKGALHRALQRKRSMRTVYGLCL
Sequence of OR2A14 (Homo sapiens) (Q96R47 whole entry): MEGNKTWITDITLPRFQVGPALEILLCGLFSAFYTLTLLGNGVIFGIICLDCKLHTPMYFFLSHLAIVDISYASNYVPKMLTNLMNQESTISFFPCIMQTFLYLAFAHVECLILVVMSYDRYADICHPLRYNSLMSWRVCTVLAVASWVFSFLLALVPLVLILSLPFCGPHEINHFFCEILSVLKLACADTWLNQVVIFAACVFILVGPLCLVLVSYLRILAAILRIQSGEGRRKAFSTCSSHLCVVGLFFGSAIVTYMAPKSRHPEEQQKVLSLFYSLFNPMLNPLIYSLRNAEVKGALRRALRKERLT
Sequence of OR1Q1 (Homo sapiens) (Q15612 whole entry): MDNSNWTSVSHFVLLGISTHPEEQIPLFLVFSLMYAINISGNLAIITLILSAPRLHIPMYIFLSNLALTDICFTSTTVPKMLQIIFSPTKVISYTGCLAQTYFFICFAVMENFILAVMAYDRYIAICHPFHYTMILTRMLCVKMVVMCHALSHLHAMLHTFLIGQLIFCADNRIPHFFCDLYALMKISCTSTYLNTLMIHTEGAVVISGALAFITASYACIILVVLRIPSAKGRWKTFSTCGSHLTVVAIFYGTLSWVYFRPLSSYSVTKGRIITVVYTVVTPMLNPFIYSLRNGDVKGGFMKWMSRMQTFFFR
Sequence of OR2A25 (Homo sapiens) (A4D2G3 whole entry): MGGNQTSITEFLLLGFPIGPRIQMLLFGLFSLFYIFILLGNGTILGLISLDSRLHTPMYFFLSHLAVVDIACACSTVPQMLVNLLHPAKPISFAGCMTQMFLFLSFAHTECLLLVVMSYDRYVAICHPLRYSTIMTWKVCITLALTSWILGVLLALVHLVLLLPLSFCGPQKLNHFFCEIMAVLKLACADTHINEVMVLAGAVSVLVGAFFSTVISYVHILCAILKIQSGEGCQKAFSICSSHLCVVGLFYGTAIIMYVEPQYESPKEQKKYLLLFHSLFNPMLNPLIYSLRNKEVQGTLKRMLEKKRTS
Sequence of OR2A5 (Homo sapiens) (Q96R48 whole entry): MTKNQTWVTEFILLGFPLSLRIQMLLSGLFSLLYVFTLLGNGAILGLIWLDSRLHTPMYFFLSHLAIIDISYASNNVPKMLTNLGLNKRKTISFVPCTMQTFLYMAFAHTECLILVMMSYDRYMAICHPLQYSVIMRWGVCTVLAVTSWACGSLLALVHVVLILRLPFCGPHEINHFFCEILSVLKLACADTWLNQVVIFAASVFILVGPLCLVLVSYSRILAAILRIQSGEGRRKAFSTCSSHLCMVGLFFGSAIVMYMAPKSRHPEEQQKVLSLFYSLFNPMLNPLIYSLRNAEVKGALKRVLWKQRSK
Sequence of OR1N2 (as listed by the source): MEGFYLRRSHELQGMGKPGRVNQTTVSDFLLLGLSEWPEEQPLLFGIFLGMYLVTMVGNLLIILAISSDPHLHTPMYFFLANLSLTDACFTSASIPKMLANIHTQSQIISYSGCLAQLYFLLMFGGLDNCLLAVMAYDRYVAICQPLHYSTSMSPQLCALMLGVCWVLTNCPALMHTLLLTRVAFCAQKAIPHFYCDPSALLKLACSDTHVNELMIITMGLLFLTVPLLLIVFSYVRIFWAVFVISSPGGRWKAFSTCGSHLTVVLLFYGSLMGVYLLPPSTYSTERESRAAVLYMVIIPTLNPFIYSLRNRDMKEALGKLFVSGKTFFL
Sequence of OR1S2 E17G (as listed by the source, stated change not applied): as the sequence (Q8NGQ3 whole entry) above, with E17G counted along it
Sequence of OR2A1 S168C (as listed by the source, stated change not applied): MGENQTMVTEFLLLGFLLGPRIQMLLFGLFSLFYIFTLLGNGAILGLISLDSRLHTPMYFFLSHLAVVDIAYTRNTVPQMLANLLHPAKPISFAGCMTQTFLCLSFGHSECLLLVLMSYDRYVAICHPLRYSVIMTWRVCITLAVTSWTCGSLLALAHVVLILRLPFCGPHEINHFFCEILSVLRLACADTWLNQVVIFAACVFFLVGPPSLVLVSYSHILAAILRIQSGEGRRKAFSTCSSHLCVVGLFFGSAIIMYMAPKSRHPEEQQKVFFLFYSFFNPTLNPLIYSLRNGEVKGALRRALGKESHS
Sequence of OR1N2 W37R (as listed by the source, stated change not applied): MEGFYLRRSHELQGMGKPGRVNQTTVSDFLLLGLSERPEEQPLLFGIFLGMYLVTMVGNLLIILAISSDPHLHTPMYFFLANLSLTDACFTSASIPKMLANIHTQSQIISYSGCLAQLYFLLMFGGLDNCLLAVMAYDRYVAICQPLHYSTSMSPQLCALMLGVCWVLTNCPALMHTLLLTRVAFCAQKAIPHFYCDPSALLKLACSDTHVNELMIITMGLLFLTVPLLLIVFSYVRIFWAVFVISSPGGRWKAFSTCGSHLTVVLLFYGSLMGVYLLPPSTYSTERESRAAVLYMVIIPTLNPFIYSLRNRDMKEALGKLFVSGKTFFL
Sequence of OR1P1 (Homo sapiens) (Q8NH06 whole entry K185A): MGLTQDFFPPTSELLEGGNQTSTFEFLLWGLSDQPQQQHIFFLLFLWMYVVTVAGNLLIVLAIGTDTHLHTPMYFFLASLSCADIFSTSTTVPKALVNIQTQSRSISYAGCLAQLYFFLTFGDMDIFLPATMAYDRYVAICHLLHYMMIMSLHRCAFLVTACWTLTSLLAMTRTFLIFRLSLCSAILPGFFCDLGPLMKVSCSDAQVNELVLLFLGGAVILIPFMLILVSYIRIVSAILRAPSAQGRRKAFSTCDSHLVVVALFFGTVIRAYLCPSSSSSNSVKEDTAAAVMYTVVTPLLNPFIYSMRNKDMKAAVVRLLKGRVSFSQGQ
Sequence of OR1Q1 (as listed by the source): as the sequence (Q15612 whole entry) above, with Q24R, I163M counted along it
Sequence of OR2A2 (as listed by the source): as the sequence (Q6IF42 whole entry) above, with F280L counted along it

C=CCOC(=O)Cc1ccccc1
not listed: OR1P1 (Homo sapiens)
inactive: all other assays above

Cc1c([N+](=O)[O-])c(C)c([N+](=O)[O-])c(C(C)(C)C)c1[N+](=O)[O-]
not listed: OR1N2 W37R | OR1Q1 | OR1S2 E17G | OR1S2 V225T G240R | OR2A1 S168C | OR2A1 T73A R74C S168C | OR2A2
inactive: all other assays above

c1ccncc1
inactive: OR1N1 (Homo sapiens)

COc1ccc(C=O)cc1
inactive: OR2A1 (Homo sapiens)

Cc1cccc(C)c1
inactive: OR2A1 (Homo sapiens)
